Results reported in publication PMC5987874 (The Journal of General Physiology, 2018).
Positions count from the first letter of the chain named. Read-outs that look alike come from different tables or passages of the source.

Columns and labels:
Assay in all cases: Whole-cell voltage clamp, Zn^2+ modulation of GAQ gating
Assay type in all cases: cell-based
[1] = biological target: T1, human Hv1 D130H-H193A (Homo sapiens, UniProt Q96D96, D130H/H193A)
T1 sequence (Q96D96 1-273 D130H/H193A): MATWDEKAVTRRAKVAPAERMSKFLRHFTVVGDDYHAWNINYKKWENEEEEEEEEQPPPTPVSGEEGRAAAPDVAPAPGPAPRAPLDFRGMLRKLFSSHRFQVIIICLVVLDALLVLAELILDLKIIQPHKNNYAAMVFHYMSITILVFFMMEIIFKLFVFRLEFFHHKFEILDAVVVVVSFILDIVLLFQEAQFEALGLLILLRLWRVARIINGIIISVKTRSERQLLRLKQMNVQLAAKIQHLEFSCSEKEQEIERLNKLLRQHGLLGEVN
Outline: (§1)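 Whole-cell patch clamp at ~21°C. Pipette and bath (mM): ~80 TMA-MeSO3, 100 Bis-Tris, 8 HCl, pH 6.5, 310–320 mOsm. ZnCl2 was diluted into bath solution and applied by gravity superfusion, at least 2 min per change. Test step voltage was set per construct from its V0.5. G_STEP = end-of-step current/(V−V_REV). Effect = 1 − G_Zn/G_control, fitted to the Hill equation. IC50 and nH are means ± SEM from separate cells. ΔpIC50 was tested by unpaired t test, P<0.05.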

[2] = biological target: T2, human Hv1 E153A (E^2.53A) (Homo sapiens, UniProt Q96D96, E153A)
T2 sequence (Q96D96 1-273 E153A): T1 sequence (Q96D96 1-273 D130H/H193A) with H130D, E153A, A193H
Outline: as §1

[3] = biological target: T3, human Hv1 D185H-H193A (Homo sapiens, UniProt Q96D96, D185H/H193A)
T3 sequence (Q96D96 1-273 D185H/H193A): T1 sequence (Q96D96 1-273 D130H/H193A) with H130D, D185H
Outline: as §1

[4] = biological target: T4, human Hv1 H140A-H193A (Homo sapiens, UniProt Q96D96, H140A/H193A)
T4 sequence (Q96D96 1-273 H140A/H193A): T1 sequence (Q96D96 1-273 D130H/H193A) with H130D, H140A
Outline: as §1

[5] = biological target: T5, human Hv1 E196H (E^4.38H) (Homo sapiens, UniProt Q96D96, E196H)
T5 sequence (Q96D96 1-273 E196H): T1 sequence (Q96D96 1-273 D130H/H193A) with H130D, A193H, E196H
Outline: as §1

[6] = biological target: T6, human Hv1 H140A-D185H-H193A (Homo sapiens, UniProt Q96D96, D185H/H140A/H193A)
T6 sequence (Q96D96 1-273 H140A/D185H/H193A): T1 sequence (Q96D96 1-273 D130H/H193A) with H130D, H140A, D185H
Outline: as §1

[7] = VSTEP 100 mV, calculated as log (IC50)

Structure (SMILES): [Cl-].[Cl-].[Zn+2] [Zn^2+, ZnCl2]
- Mean ΔpIC50 = (pIC50_1 - pIC50_2) ([1]; D130H-H193A vs D130H): −0.16
- Mean ΔpIC50 = (pIC50_1 - pIC50_2) ([1]; D130H-H193A vs H193A): 1.44
- nH, fit of the mean data to a Hill function ([1]; Fig. 4C): 0.6
- Hill value ([1]; VSTEP 120 mV): 0.91
- pIC50 ([1]; VSTEP 120 mV, calculated as log (IC50)): 5.51
- IC50 ([1]; read-out: IC50, fit of the mean data to a Hill function, Fig. 4C): 5.6 µM
- Mean ΔpIC50 = (pIC50_1 - pIC50_2) ([2]; E153A vs WT): −1.29
- Hill value ([2]; VSTEP 40 mV): 0.87
- pIC50 ([2]; VSTEP 40 mV, calculated as log (IC50)): −3.77
- IC50 ([2]; read-out: Mean IC50 @ VSTEP, VSTEP 40 mV, pH 6.5, mean of fits in separate cells): 241 µM
- Mean ΔpIC50 = (pIC50_1 - pIC50_2) ([3]; D185H-H193A vs D185H): −0.84
- Mean ΔpIC50 = (pIC50_1 - pIC50_2) ([3]; D185H-H193A vs H193A): 0.52
- nH, fit of the mean data to a Hill function ([3]; Fig. 4D): 0.6
- Hill value ([3]; VSTEP 80 mV): 0.60
- pIC50 ([3]; VSTEP 80 mV, calculated as log (IC50)): −4.54
- IC50 ([3]; read-out: IC50, fit of the mean data to a Hill function, Fig. 4D): 26.7 µM
- IC50 ([3]; read-out: Mean IC50 @ VSTEP, VSTEP 80 mV, pH 6.5, mean of fits in separate cells): 37.9 µM
- nH, fit of the mean data to a Hill function ([4]; Fig. 2C): 1.5
- Mean ΔpIC50 = (pIC50_1 - pIC50_2) ([4]; H140A-H193A vs H140A): −1.65
- Mean ΔpIC50 = (pIC50_1 - pIC50_2) ([4]; H140A-H193A vs H193A): −1.30
- Mean ΔpIC50 = (pIC50_1 - pIC50_2) ([4]; H140A-H193A vs WT): −2.68
- Hill value ([4]; VSTEP 100 mV): 1.57
- IC50 ([4]; VSTEP 100 mV): 1700 ± 300 µM
- pIC50 [4, 7]: −2.76
- IC50 ([4]; read-out: IC50, fit of the mean data to a Hill function, Fig. 2C): 1740 µM
- Mean ΔpIC50 = (pIC50_1 - pIC50_2) ([5]; E196H vs WT): −0.43
- Hill value ([5]; VSTEP 100 mV): 0.63
- pIC50 [5, 7]: −4.63
- Mean ΔpIC50 = (pIC50_1 - pIC50_2) ([6]; H140A-D185H-H193A vs H140A-H193A): 0.38
- Hill value ([6]; VSTEP 100 mV): 1.05
- pIC50 [6, 7]: −3.15
